Screens from PubChem.
ANO1 block: TMEM16A chloride channel inhibitors, primary screen, cell-based, HTS. normalized B-score (activity score, 25-100; higher = stronger inhibition) at 10 µM. Anoctamin-1 (Mus musculus), Q8BHY3. HEK293 TMEM16A/YFP iodide influx fluorescence, ionomycin. hit rate 1.2% among 310,000;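 active = ratio plate-corrected score three or more library SD toward inhibition, starting fluorescence score within five deviations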;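 also: score derived from kinetic fluorescence span divided by baseline fluorescence per well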
Target sequence (Q8BHY3 whole entry, looked up): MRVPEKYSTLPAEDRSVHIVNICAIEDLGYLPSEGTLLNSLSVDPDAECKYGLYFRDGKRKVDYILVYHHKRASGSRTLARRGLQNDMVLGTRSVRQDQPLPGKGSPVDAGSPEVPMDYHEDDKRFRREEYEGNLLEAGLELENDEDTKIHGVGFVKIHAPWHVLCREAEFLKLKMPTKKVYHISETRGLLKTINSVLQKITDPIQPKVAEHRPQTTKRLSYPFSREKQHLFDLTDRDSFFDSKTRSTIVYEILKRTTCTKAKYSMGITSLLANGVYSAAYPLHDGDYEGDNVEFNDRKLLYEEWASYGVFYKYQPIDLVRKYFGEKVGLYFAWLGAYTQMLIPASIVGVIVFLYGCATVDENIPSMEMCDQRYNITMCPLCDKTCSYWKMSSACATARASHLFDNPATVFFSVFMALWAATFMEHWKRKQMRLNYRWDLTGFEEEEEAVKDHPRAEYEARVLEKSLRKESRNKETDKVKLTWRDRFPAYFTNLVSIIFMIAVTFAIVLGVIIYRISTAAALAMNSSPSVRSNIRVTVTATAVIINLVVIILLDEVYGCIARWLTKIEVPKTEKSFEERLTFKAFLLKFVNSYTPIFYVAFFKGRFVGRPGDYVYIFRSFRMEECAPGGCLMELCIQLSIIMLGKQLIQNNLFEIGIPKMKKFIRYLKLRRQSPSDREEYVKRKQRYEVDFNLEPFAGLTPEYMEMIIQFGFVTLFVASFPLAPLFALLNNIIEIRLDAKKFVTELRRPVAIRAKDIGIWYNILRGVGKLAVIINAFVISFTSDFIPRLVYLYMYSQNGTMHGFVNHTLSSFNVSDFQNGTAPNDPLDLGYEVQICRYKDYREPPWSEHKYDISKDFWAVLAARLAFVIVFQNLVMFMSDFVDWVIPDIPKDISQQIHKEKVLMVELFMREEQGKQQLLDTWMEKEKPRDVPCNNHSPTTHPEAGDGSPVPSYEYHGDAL
ANO1 activ: TMEM16A chloride channel activators or potentiators, primary screen, cell-based, HTS; B-score at 10 µM; Anoctamin-1 (Mus musculus), Q8BHY3; AID 623877, 2012; hit rate 0.3% among 340,000; HEK293 TMEM16A/YFP-H148Q/I152L, iodide quench fluorescence; stronger effect = lower value;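 active = fluorescence-ratio B-score plate-corrected deviation score at least 3 library SD below zero, with starting fluorescence score within 5 deviations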;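 also: channel opened by trigger with iodide after compound preincubation; score built on the fluorescence ratio of max minus min over baseline; more negative score means more quench and so TMEM16A activation or potentiation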
TAAR1 antagonist: human TAAR1 antagonists, primary screen, Fluo-8 calcium fluorescence, CHO RD-HGA16 cells; antagonist; Trace amine-associated receptor 1 (Homo sapiens), Q96RJ0; hit rate 1.5% among 360,000; inhibition, % at 3 µM;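 active = inhibition above a per-plate cutoff, the mean inhibition of test compounds on that plate plus 3 SD, cut at about 49% in these data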
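Test system – hTAAR1-expressing CHO RD-HGA16 cells, Gα16-coupled · Reagent – β-PEA at EC80 concentration, post-compound challenge · Compound dosing – 3 µM, single point · Timing – 140 s kinetic read after compound, 140 s after agonist · Detection – Fluo-8 intracellular calcium dye fluorescence, real-time kinetic reads · Control set – DMSO and EC80 PEA controls · Repeats – n of 1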
CRFR2-BP antag: antagonists of CRF-BP/CRF-R2 complex, primary screen, cell-based, HEK293, calcium dye fluorescence, uHTS; CRF-induced calcium fluorescence; inhibition, % at 11.8 µM; hit rate 0.59% among 350,000; AID 588475, 2011;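 active = inhibition of the ligand-induced calcium signal above about 50% at the single tested concentration, limit read from the data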
CRFR2-BP ag: agonists of CRF-BP/CRF-R2 complex, primary screen, cell-based, HEK293, calcium dye fluorescence, uHTS | calcium dye fluorescence (FLIPR); percent of saturating CRF peptide response | activation, % at 13.2 µM | hit rate 0.46% among 350,000 | AID 588473, 2011;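 active = activation of at least 50%, plus an integration ratio under a set limit after plate pattern correction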
TAAR1 ag: human TAAR1 agonists, primary screen, Fluo-8 calcium fluorescence, CHO RD-HGA16 cells; Trace amine-associated receptor 1 (Homo sapiens), Q96RJ0; vehicle wells 0%, saturating PEA agonist 100%; AID 624467, 2012; activation, % at 3 µM; hit rate 0.99% among 360,000;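 active = activation above the mean activation of all test compounds in the run plus 3 SD, cut at about 38% in these data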
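test system = CHO RD-HGA16 cells carrying human TAAR1 plus Gα16 | schedule = 17-24 h seeding, 75 min 37 °C dye, 30 min RT | compound dosing = 3 µM single concentration | control set = DMSO and PEA EC100 | replicates = n 1 | signal = Fluo-8 fluorescence, 5 s baseline then 140 s kinetic read | measure = percent activation vs PEA EC100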
Numbers stand for hits. Most compounds without a hit are left out; they make up all but 3.9% or so of the library.

What do the screens show for `COc1ccc(CCNc2nc(C)nc3c2oc2ccccc23)cc1OC`?
ANO1 block: inactive; ANO1 activ: inactive; TAAR1 antagonist: 48.9; CRFR2-BP antag: inactive; CRFR2-BP ag: inactive; TAAR1 ag: inactive

How did CC(=O)c1c(C)[nH]c(C(=O)COC(=O)C2(C)CC2(Cl)Cl)c1C (configuration not stated) do in these assays?
ANO1 activ: inactive; TAAR1 antagonist: 55.8; CRFR2-BP antag: inactive; CRFR2-BP ag: inactive; TAAR1 ag: inactive

How did O=C(NCCCNc1ccc(C(F)(F)F)cc1[N+](=O)[O-])c1ccc(Cl)cc1 do in these assays?
ANO1 block: 100; ANO1 activ: inactive; TAAR1 antagonist: inactive; CRFR2-BP antag: inactive; CRFR2-BP ag: inactive; TAAR1 ag: inactive

Results for Cc1ccc(S(=O)(=O)/N=C2/NC(=O)/C(=C\c3ccccc3)S2)cc1 ?
ANO1 activ: inactive; TAAR1 antagonist: inactive; CRFR2-BP antag: inactive; CRFR2-BP ag: inactive; TAAR1 ag: inactive

What do the screens show for `CCCN(C(=O)CSc1n[nH]c(-c2ccc(OC)cc2)n1)c1c(N)n(Cc2ccccc2)c(=O)[nH]c1=O`?
ANO1 block: inactive; ANO1 activ: inactive; TAAR1 antagonist: inactive; CRFR2-BP antag: 59; CRFR2-BP ag: inactive; TAAR1 ag: inactive

Results for Cc1ccc(NS(=O)(=O)c2cc([N+](=O)[O-])ccc2NNC(=S)Nc2cccc(Cl)c2)c(C)c1 ?
ANO1 block: 100; ANO1 activ: inactive; CRFR2-BP antag: inactive; CRFR2-BP ag: inactive

How did Cc1ccc(S(=O)(=O)N2CCOCC2)cc1NC(=O)CN1C(=O)NC(C)(c2ccc(Cl)cc2Cl)C1=O (configuration not stated) do in these assays?
ANO1 activ: inactive; TAAR1 antagonist: inactive; CRFR2-BP antag: inactive; CRFR2-BP ag: inactive; TAAR1 ag: inactive

How did Cc1ccc(C(=O)NC(=S)NNC(=O)c2ccc([N+](=O)[O-])cc2)cc1 do in these assays?
ANO1 block: inactive; ANO1 activ: inactive; TAAR1 antagonist: inactive; CRFR2-BP antag: inactive; CRFR2-BP ag: 94; TAAR1 ag: inactive

What do the screens show for `COc1ccc(C(=O)Nc2ccnn2C2CCN(C(=O)CCC(F)(F)F)CC2)cc1`?
ANO1 block: inactive; ANO1 activ: inactive; TAAR1 antagonist: inactive; CRFR2-BP antag: inactive; CRFR2-BP ag: inactive; TAAR1 ag: inactive

Results for COc1ccc(C/C(O)=C(\C#N)c2nc3ccccc3s2)cc1 ?
ANO1 block: 100; ANO1 activ: inactive; CRFR2-BP antag: inactive; CRFR2-BP ag: inactive

How did COc1ccc(CNC(=O)[C@H](C)N2C(=O)N3CCc4c([nH]c5ccccc45)[C@@]3(C)C2=O)cc1OC do in these assays?
ANO1 block: inactive; ANO1 activ: -13; TAAR1 antagonist: inactive; CRFR2-BP antag: inactive; CRFR2-BP ag: inactive; TAAR1 ag: inactive

What do the screens show for `CC(=O)/C=C/n1c(=S)oc2ccccc21`?
ANO1 block: inactive; TAAR1 antagonist: inactive; CRFR2-BP antag: 70; CRFR2-BP ag: inactive; TAAR1 ag: inactive

What do the screens show for `FC(F)Sc1ccc(NC(=S)N2CCN(c3ccccn3)CC2)cc1`?
ANO1 activ: inactive; TAAR1 antagonist: inactive; CRFR2-BP antag: inactive; CRFR2-BP ag: inactive; TAAR1 ag: inactive

Results for CCN1C(=O)c2cccc3c(N)ccc(c23)C1=O ?
ANO1 block: inactive; ANO1 activ: inactive; TAAR1 antagonist: inactive; CRFR2-BP antag: inactive; CRFR2-BP ag: inactive; TAAR1 ag: 136

What do the screens show for `Fc1ccccc1CSc1nnnn1-c1ccc2c(c1)OCO2`?
ANO1 block: inactive; ANO1 activ: inactive; TAAR1 antagonist: inactive; CRFR2-BP antag: 57; CRFR2-BP ag: inactive; TAAR1 ag: inactive

How did S=c1[nH]cc(-c2ccc(Cl)cc2)n1Cc1ccccc1 do in these assays?
ANO1 block: inactive; ANO1 activ: inactive; TAAR1 antagonist: inactive; CRFR2-BP antag: inactive; CRFR2-BP ag: inactive; TAAR1 ag: inactive

How did CCN(CC)S(=O)(=O)c1ccc(C(=O)OCCN2C(=O)c3cccc4c(N5CCOCC5)ccc(c34)C2=O)cc1 do in these assays?
ANO1 block: inactive; ANO1 activ: inactive; TAAR1 antagonist: inactive; CRFR2-BP antag: inactive; CRFR2-BP ag: 184; TAAR1 ag: inactive

Results for COCCNCCCCOc1ccc(Br)cc1C ?
ANO1 block: inactive; ANO1 activ: inactive; TAAR1 antagonist: inactive; CRFR2-BP antag: inactive; CRFR2-BP ag: inactive; TAAR1 ag: inactive

Results for COc1cc(Cl)c(C)cc1NC(=O)CSc1ccccc1 ?
ANO1 block: inactive; ANO1 activ: inactive; TAAR1 antagonist: inactive; CRFR2-BP antag: inactive; CRFR2-BP ag: inactive; TAAR1 ag: inactive

How did CCn1c(C)c(C(C)=O)c(N2CCN(C(c3ccccc3)c3ccccc3)CC2)nc1=S do in these assays?
ANO1 block: inactive; ANO1 activ: inactive; TAAR1 antagonist: 50; CRFR2-BP antag: inactive; CRFR2-BP ag: inactive; TAAR1 ag: inactive

How did CCOC(=O)c1sc(=NC(=O)c2cccs2)n(C)c1C do in these assays?
ANO1 block: inactive; ANO1 activ: inactive; TAAR1 antagonist: inactive; CRFR2-BP antag: inactive; CRFR2-BP ag: inactive; TAAR1 ag: inactive

How did CCOc1ccc(C(=O)NNC(=O)CCNC(=O)c2ccco2)cc1OC do in these assays?
ANO1 block: inactive; ANO1 activ: inactive; TAAR1 antagonist: inactive; CRFR2-BP antag: 97; CRFR2-BP ag: inactive; TAAR1 ag: inactive

Results for Cc1ccc(C(=O)NCCc2ccccc2)cc1 ?
ANO1 block: inactive; ANO1 activ: inactive; CRFR2-BP antag: inactive; CRFR2-BP ag: inactive

Results for COc1ccc(Cl)cc1Nc1nc(NCCO)nc(N2CCCC2)n1 ?
ANO1 block: inactive; ANO1 activ: inactive; TAAR1 antagonist: inactive; CRFR2-BP antag: inactive; CRFR2-BP ag: inactive; TAAR1 ag: inactive

What do the screens show for `CN(/N=C/c1ccc(Cl)cc1Cl)c1ncc(Cl)cc1C(F)(F)F`?
ANO1 block: inactive; ANO1 activ: inactive; TAAR1 antagonist: inactive; CRFR2-BP antag: 63; CRFR2-BP ag: inactive; TAAR1 ag: inactive
